Most compounds without a hit are left out; they make up all but 0.74% or so of the library.
Tn6 DDE FP: DD(E)-Tn6 binding inhibition, primary FP screen | P02675 | Fibrin DD(E) TRITC-Tn6 fluorescence polarization displacement | inhibition, % at 8.3 µM | actives 0.21% (n = 370,000);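 active = inhibition above a per-campaign cutoff: mean of compounds within control limits plus 3 SD, cut at about 15% in these data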;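 also: 0% = median of all compound wells on the plate and 100% = blocking peptide control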
DDE Tn7 FP inh: disrupts Tn7 cyclic peptide binding to fibrin D-Dimer-E complex. FP displacement of FITC-Tn7 peptide from fibrin DD(E); 0% = median of compound wells per plate. P02675. actives 0.13% (n = 370,000). inhibition, % at 8.3 µM;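 active = inhibition above the mean of compounds falling within the control limits plus 3 SD of them, cut at about 14% in these data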;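 also: 0% = plate median of compound wells and 100% = 10 µM Aha-Tn7 peptide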
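assay system = human clot-derived fibrin DD(E) complex | quantity = Fibrin-DD(E) at 2 µM final | timing = 10 min preincubation, 3 h with tracer, room temperature | signal = fluorescence polarization | measure = percent inhibition | benchmarks = high control wells with 10 µM unlabelled Aha-Tn7 peptide (full inhibition) | replicates = singlicate testing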
ARFGAP1 inhibitor: inhibitors of rat ARFGAP1; Q62848; Arfgap1-stimulated ARF1 GTP hydrolysis, GDP FP detection; inhibition, % at 16.5 µM; actives 0.26% (n = 360,000); AID 651572;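 active = inhibition above a per-plate limit, mean inhibition of low control wells plus 3 SD, cut at about 25% in these data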;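 also: 0% = DMSO wells with enzyme and 100% = wells lacking Arfgap1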
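Replicates: Single well per compound | Assay system: Truncated rat Arfgap1 GAP domain | Control set: No-Arfgap1 wells (100%) versus DMSO full-reaction wells (0%) | Times: Enzyme reaction 120 min at 25 °C after 20 min preincubation | Reagent: Human ARF1(Δ1-17)-GTP substrate | Measured by: Tracer-displacement fluorescence polarization with EDTA stop, 620/688 nm | Measure: Percent inhibition of Arfgap1-stimulated GTP hydrolysis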
ASAP1 GAP inh: blocks human ASAP1-stimulated Arf1 GTP hydrolysis | actives 0.19% (n = 360,000) | inhibition, % at 16.5 µM | Q9ULH1 | GDP FP detection; in the data active = inhibition above about 25%;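 also: 0% = vehicle with enzyme and substrate and 100% = no enzyme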
Target sequence (Q9ULH1 325-724 limits assumed): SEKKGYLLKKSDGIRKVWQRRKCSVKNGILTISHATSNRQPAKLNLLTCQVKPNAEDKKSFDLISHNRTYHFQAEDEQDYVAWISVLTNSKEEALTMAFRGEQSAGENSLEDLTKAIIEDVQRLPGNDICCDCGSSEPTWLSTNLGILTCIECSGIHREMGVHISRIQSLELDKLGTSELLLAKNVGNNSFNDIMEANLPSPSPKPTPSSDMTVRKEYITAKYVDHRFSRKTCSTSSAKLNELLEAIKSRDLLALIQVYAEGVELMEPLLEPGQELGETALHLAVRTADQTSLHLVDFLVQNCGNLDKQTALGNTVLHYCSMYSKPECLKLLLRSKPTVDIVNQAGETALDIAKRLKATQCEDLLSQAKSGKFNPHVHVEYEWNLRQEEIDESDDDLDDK
DDE Tn6 FP ctr: counter-screen for inhibitors of Tn6 peptide binding to fibrin DD(E); shares compounds with Tn6 DDE FP; TRITC-Tn6 fluorescence polarization displacement; 0% = median of compound wells, not DMSO; inhibition, % at 8.3 µM; actives 2% (n = 680);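 active = inhibition above the mean of test compounds lying between the control limits plus 3 SD of those, cut at about 14% in these data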;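 also: 0% = median of compound wells and 100% = wells with Aha-Tn7 blocking peptide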
Tn6 DDE conf: DD(E)-Tn6 binding inhibition, FP confirmation; shares compounds with Tn6 DDE FP; AID 720631; FP displacement of TRITC-Tn6 peptide from DD(E); 0% = per-plate median of test wells; actives 10% (n = 680); inhibition, % at 8.3 µM;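 active = inhibition above the mean of compounds lying within the control limits plus 3 SD, cut at about 16% in these data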;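 also: 100% = high control wells holding a competing inhibitor peptide at 10 µM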
* hit, by the source's call; nt = no result shown.

SMILES	Tn6 DDE FP	DDE Tn7 FP inh	ARFGAP1 inhibitor	ASAP1 GAP inh	DDE Tn6 FP ctr	Tn6 DDE conf
C[C@@H]1CN([C@@H](C)CO)C(=O)c2ccccc2-c2ccccc2CO[C@@H]1CN(C)Cc1ccc(Cl)c(Cl)c1	-2.0	3.4	-9.6	14.8	nt	nt
O=C(COC(=O)CNC(=O)c1ccc(Cl)cc1Cl)NC(=O)NC1CCCCC1	-2.0	-2.3	-8.2	8.0	nt	nt
COc1ccccc1Oc1ccc(S(=O)(=O)NCc2ccccn2)cc1	15.3*	-1.4	-8.3	-12.3	3.5	6.2
CCOc1ccc(N(CC(=O)Nc2c(C)n(C)n(-c3ccccc3)c2=O)S(=O)(=O)c2ccc(C)c(C)c2)cc1	-8.0	-1.6	nt	nt	nt	nt
O=S(=O)(Nc1ccc(Cl)cc1NS(=O)(=O)c1ccccc1)c1ccccc1	18.9*	9.1	-8.9	-2.5	3.7	1.2
c1ccc2c(c1)CCN(C1=Nc3cccc4cccc1c34)C2	18.0*	-4.2	3.8	-9.8	-7.2	62.7*
Nc1[nH]nc2nnc(-c3c(-c4ccccc4)nn4ccccc34)cc12	-5.5	6.8	nt	nt	nt	nt
O=C(CCCCCN1C(=O)c2ccccc2C1=O)Nc1ccccc1	-2.2	1.9	2.2	-5.0	nt	nt
CC(=O)N1CCN(C(=O)C(Cc2ccccc2)NC(=O)c2ccccc2)CC1 (centres undefined)	-5.2	6.1	6.9	-4.0	nt	nt
Cc1c(C)n(C)c2ccc(C(=O)NCc3cccs3)cc12	35.0*	-5.7	-12.5	-7.7	2.4	2.2
Cn1cccc1C(=O)NC(=O)COC(=O)CCNS(=O)(=O)c1ccc(Cl)cc1	15.9*	3.1	-10.8	-21.6	3.5	-5.2
Cc1ccc(S(=O)(=O)N2CCN(c3nc(C)c4c(c3C#N)CC(C)(C)OC4)CC2)cc1	15.6*	0.8	3.2	-9.4	-0.1	-4.6
COc1cc(OC)c(C2C(C(=O)N3CCOCC3)=C(C)NC3=C2C(=O)CC(C)(C)C3)cc1OC (centres undefined)	17.4*	-1.7	-2.5	-8.4	0.0	-5.9
O=C(Oc1ccc(N(Cc2cccs2)C2=NS(=O)(=O)c3ccccc32)cc1)c1ccc(Cl)cc1	17.2*	7.0	-3.0	8.4	9.0	3.2
COc1ccc(-c2cc(-c3nnc(SCc4cccc5ccccc45)n3N)[nH]n2)cc1	0.9	0.6	nt	nt	nt	nt
Cc1cc(Oc2cccnc2)ccc1NC(=O)Cc1cn(C)c2ccccc12	-13.7	-6.9	1.0	2.3	nt	nt
CCc1cc(=O)oc2c3c(cc(OCC(=O)NCCCn4ccnc4)c12)OC(C)(C)CC3	15.3*	2.9	-15.1	-2.4	-1.2	-2.3
COC(=O)c1cc(C(=O)OCC(=O)NC2CCCCCCC2)cc([N+](=O)[O-])c1	16.6*	3.6	-3.1	2.5	9.5	5.0
O=C(N/N=C/c1cccnc1)C(=O)N1CCCCCC1	15.2*	6.8	-2.6	-0.5	-2.5	-4.5
O=C(O)c1ccc(N2C(=O)/C(=C/C=C/c3ccccc3)SC2=S)cc1	-4.6	7.2	2.3	6.3	nt	nt
Cc1cc2c(NC(=O)Nc3ccc(C(F)(F)F)cc3)cccc2nn1	107.6*	-2.1	0.8	6.7	11.7	10.6
CCN(CC)CCN(C(=O)CCOc1ccccc1)c1nc2ccc(F)cc2s1	15.8*	4.1	4.5	-1.4	10.4	3.6
O=[N+]([O-])c1cc(S(=O)(=O)NCc2ccco2)ccc1NN=Cc1ccccn1	6.8	5.3	-4.0	3.5	nt	nt
CN(C(=O)c1ccccc1-c1ccccc1C(=O)O)c1ccccc1	-9.3	5.9	0.0	4.8	nt	nt
COCCN(C(=O)c1ccc(-c2ccc(Cl)cc2)o1)c1c(N)n(CC(C)C)c(=O)[nH]c1=O	-2.7	-0.4	2.1	6.0	nt	nt
COC(=O)C1=C(C)N(Cc2ccccc2C(F)(F)F)C(=NCc2ccc3c(c2)OCO3)NC1c1cccc(F)c1 (centres undefined)	-9.9	-5.4	16.2	10.3	nt	nt
Cc1ccc(C(=O)N/N=C\c2cc3c(cc2Br)OCO3)s1	-8.6	2.4	7.7	4.8	nt	nt
CN1CCS/C1=C/C=C1/SC(=S)N(Cc2ccccc2)C1=O	38.0*	-24.4	7.1	9.7	-15.4	15.8*
O=C(Cn1cc2c(n1)CCCCC2)Nc1c(F)cc(F)cc1Br	16.9*	2.4	3.6	7.1	-0.7	-4.8
